According to ChEMBL document CHEMBL4813970, “Design, synthesis and evaluation of novel dimethylamino chalcone-O-alkylamines derivatives as potential multifunctional agents against Alzheimer's disease” (Eur J Med Chem, 2021):
Activity calls are given as the source filed them. The rule behind the calls is not given here.

Columns and labels:
[1] = molecular target: T1, Amine oxidase [flavin-containing] B (Homo sapiens, UniProt P27338); assay: Inhibition of human recombinant MAO-B by multimode plate reader assay
T1 sequence (P27338 whole entry): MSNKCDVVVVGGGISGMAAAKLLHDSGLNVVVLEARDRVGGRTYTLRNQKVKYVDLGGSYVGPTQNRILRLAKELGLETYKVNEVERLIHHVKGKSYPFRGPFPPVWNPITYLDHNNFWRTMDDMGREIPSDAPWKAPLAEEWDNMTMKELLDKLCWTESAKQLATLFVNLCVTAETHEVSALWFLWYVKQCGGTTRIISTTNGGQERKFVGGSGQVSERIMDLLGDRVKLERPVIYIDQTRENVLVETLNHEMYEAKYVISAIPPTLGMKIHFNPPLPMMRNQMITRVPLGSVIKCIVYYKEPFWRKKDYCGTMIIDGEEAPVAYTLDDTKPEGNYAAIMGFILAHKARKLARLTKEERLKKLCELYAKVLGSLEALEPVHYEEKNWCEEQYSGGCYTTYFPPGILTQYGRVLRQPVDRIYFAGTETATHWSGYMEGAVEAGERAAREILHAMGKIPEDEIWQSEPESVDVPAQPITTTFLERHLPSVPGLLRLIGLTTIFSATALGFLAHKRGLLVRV

[2] = Metal chelating activity assessed as compound-Cu2+ complex formation by measuring maximum absorption wavelength shifted from 444 nm to 460 nm by UV-Visible spectrophotometry
Method in brief: (§1)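 UV-vis spectra recorded from 200 to 600 nm on a multimode reader. Metals tested as CuCl2, FeSO4, ZnCl2 and AlCl3.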

[3] = Acute toxicity in KM mouse assessed as abnormal behavior upto 1000 mg/kg, po administered as single dose measured for 14 days; type: organism-based; settings: in vivo, 336 h, time 14 day
Method in brief: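 Kunming mice, n = 10 per group, fasted overnight with free access to water, given one oral dose of 67.5, 125, 250, 500 or 1000 mg/kg. Housed on a 12 h light/dark cycle at 20–22 °C, 40–70% relative humidity. Abnormal behaviour and mortality observed continuously for the first 4 h, intermittently over the next 24 h, then occasionally to 14 days.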

PC-12 [4] = assay: Neuroprotective activity against H2O2-induced cytotoxicity in rat PC12 cells assessed as increase in cell viability by LDH assay; type: functional, cell-based
Method in brief: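 PC12 cells exposed to H2O2, with or without compound. Membrane damage read as LDH release into the supernatant. Trolox is the reference.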

[5] = Permeability of the compound by PAMPA; type: ADME; settings: read-out: permeability
Method in brief: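 PAMPA-BBB. Assay validated against 11 commercial drugs with reported permeability values.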

Homo sapiens = species: Homo sapiens; assay: Selectivity index, ratio of IC50 for recombinant human MAO-A to IC50 for recombinant human MAO-B
Method in brief: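 Selectivity index taken as IC50(hMAO-A)/IC50(hMAO-B). IC50 values are mean ± SEM from three experiments.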

[6] = molecular target: T2, Amyloid-beta precursor protein (Homo sapiens, UniProt P05067); assay: Disaggregation of Cu2+ induced amyloid beta (1 to 42 residues) (unknown origin) aggregation at 25 uM by thioflavin-T fluorescence method relative to control
[7] = Metal chelating activity assessed as compound Fe2+ complex formation by UV-Visible spectrophotometry; method in brief: as §1
PC-12 [8] = assay: Neuroprotective activity against H2O2-induced cytotoxicity in rat PC12 cells assessed as increase in cell viability at 10 uM by MTT assay; type: functional
Method in brief: (§2)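 PC12 cells exposed to 100 μM H2O2, with or without compound. Viability read by MTT reduction relative to control. Trolox 100 μM is the reference.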

[9] = molecular target: T3, Amine oxidase [flavin-containing] A (Homo sapiens, UniProt P21397); assay: Inhibition of human recombinant MAO-A by multimode plate reader assay
T3 sequence (P21397 whole entry): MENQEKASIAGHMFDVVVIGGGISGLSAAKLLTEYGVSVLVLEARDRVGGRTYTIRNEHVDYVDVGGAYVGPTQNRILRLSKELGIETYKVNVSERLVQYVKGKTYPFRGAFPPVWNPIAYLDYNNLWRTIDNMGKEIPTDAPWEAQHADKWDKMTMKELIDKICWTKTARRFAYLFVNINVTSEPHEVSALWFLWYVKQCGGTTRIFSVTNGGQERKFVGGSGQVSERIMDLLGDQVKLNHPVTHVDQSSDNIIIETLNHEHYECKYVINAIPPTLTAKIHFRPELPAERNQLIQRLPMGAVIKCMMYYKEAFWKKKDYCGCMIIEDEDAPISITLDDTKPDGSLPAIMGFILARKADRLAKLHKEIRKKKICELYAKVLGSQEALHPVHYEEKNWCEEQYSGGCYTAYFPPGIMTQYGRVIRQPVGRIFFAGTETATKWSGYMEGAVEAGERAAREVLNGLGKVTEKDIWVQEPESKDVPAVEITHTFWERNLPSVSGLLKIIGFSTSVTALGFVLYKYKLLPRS

[10] = molecular target: T2, Amyloid-beta precursor protein; assay: Inhibition of Cu2+ induced amyloid beta (1 to 42 residues) (unknown origin) aggregation at 25 uM by thioflavin-T fluorescence method relative to control
Mus musculus = assay: Antialzheimer activity in scopolamine-induced po dosed KM mouse model of memory impairment assessed as increase in latency time treated for 7 days followed by training trial at 1 hr post dose and subsequent scopolamine challenge at 30 mins post training trial and measured post last dose by step-down passive avoidance test; type: functional, organism-based; settings: dose 2.3-20.4 mg/kg, time 7.0 day
Method in brief: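 Mice orally dosed at 2.3, 6.8 and 20.4 mg/kg, with donepezil 5.0 mg/kg p.o. as positive control, 1 h before training trial. Scopolamine 3 mg/kg i.p. given 30 min later. Training trial uses a 0.5 mA, 2 s foot shock on stepping down from the block. Step-down latency is measured as the test trial 24 h after training. n = 10 per group.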

PC-12 [11] = assay: Neuroprotective activity against H2O2-induced cytotoxicity in rat PC12 cells assessed as increase in cell viability at 1 uM by MTT assay; type: functional; method in brief: as §2
Acetylcholinesterase [12] = molecular target: T4, Acetylcholinesterase (Electrophorus electricus, UniProt O42275); assay: Mixed type inhibition of electric eel AChE by reciprocal Lineweaver-Burk plot analysis
[13] = Antioxidant activity of compound assessed as trolox equivalent antioxidant capacity by ORAC-FL assay; type: functional
Acetylcholinesterase [14] = molecular target: T4, Acetylcholinesterase; assay: Inhibition of electric eel AChE using acetylthiocholine iodide as substrate by Ellman's method
[15] = Metal chelating activity assessed as compound-Al3+ complex formation by measuring maximum absorption wavelength shifted from 444 nm to 468 nm by UV-Visible spectrophotometry; method in brief: as §1
[16] = molecular target: Acetylcholinesterase (Electrophorus electricus) (UniProt O42275); assay: Mixed type inhibition of electric eel AChE assessed as decrease in Vmax by reciprocal Lineweaver-Burk plot analysis; settings: dose 0.5-2 µM
PC-12 [17] = assay: Cytotoxicity against rat PC12 cells assessed as cell viability by MTT assay relative to control; type: functional
[18] = molecular target: T2, Amyloid-beta precursor protein; assay: Disaggregation of self-induced amyloid beta (1 to 42) (unknown origin) at 25 uM measured by Thioflavin T based fluorometric assay relative to control
[19] = molecular target: T2, Amyloid-beta precursor protein; assay: Inhibition of self-induced amyloid beta (1 to 42) (unknown origin) assessed as reduction in fibril formation incubated for 24 hrs by transmission electron microscopy
Method in brief: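 Aβ1-42 at 25 μM incubated 24 h with or without compound at 25 μM. Samples imaged by transmission electron microscopy.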

T2 sequence (P05067 whole entry, the tested form may be a part): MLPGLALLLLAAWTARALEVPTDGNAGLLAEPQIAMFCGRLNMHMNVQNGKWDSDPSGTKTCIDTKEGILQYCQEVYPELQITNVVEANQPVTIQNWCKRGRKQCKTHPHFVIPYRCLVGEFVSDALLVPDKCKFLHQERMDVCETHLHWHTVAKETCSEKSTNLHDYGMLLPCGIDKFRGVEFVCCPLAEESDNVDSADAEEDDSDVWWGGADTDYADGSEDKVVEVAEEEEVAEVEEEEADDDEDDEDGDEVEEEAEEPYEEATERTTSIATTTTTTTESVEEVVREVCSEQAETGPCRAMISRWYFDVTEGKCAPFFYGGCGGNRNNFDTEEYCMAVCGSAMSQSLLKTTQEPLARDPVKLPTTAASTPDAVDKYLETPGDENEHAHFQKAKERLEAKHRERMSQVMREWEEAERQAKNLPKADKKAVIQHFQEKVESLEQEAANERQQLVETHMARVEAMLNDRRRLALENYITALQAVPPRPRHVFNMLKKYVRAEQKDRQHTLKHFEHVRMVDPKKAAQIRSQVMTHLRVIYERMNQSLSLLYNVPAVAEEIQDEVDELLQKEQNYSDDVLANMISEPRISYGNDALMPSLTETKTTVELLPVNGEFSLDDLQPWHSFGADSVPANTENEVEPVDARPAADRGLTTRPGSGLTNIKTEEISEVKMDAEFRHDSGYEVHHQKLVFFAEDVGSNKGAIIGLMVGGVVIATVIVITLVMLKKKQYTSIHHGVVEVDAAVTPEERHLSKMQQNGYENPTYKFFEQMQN
T4 sequence (O42275 whole entry): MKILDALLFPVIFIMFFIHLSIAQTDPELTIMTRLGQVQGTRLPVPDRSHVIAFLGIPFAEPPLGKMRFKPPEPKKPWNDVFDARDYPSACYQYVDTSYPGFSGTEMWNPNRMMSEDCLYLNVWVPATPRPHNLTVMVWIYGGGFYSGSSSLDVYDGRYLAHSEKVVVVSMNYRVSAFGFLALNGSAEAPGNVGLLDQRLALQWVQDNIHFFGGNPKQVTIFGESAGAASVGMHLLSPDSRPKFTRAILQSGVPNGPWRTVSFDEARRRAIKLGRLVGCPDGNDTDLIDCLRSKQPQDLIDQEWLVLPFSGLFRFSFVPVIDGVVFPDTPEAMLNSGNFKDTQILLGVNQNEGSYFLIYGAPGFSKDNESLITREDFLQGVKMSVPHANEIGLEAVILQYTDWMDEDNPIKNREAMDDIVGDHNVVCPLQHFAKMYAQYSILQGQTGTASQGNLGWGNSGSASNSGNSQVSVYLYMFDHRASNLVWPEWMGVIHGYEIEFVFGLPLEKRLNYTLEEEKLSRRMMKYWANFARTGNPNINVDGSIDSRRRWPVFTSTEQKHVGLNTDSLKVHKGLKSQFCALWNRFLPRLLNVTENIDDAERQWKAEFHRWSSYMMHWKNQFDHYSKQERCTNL
Acetylcholinesterase (Electrophorus electricus), sequence (O42275 24-633 limits assumed): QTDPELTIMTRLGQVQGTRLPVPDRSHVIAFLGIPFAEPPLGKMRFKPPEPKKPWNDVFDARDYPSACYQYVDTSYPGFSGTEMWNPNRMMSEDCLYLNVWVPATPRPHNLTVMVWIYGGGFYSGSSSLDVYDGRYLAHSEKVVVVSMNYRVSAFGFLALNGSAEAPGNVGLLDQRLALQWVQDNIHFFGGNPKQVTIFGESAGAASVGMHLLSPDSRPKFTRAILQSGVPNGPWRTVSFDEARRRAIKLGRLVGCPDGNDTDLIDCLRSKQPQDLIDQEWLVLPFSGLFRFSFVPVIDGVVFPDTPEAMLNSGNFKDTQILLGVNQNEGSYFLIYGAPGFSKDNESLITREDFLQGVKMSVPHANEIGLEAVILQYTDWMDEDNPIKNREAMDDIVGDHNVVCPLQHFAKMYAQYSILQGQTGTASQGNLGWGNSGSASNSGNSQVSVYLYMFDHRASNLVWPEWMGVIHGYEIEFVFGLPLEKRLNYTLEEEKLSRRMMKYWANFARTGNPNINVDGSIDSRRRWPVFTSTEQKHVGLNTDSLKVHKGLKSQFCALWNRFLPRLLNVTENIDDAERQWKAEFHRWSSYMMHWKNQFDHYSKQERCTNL

## CCN(CCCCOc1ccc(C(=O)/C=C/c2ccc(N(C)C)cc2)c(O)c1)Cc1ccccc1N(C)C
[1]
  IC50: 1 µM
[2]
  Activity: Active
[3]
  Activity: Non-Toxic
PC-12 [4]
  Activity: Active
[5]
  Papp: 13.4 ×10⁻⁶ cm/s
Homo sapiens
  Selectivity Index: 18.4
[6]
  Activity: 88.1%
[7]
  Activity: inactive
PC-12 [8]
  Activity: 88.1%
[9]
  IC50: 18.4 µM
[10]
  inhibition: 95.3%
Mus musculus
  Activity: Dose-Dependent Effect
PC-12 [11]
  Activity: 70.9%
Acetylcholinesterase [12]
  Ki: 0.5 µM
[13]
  Activity: 2.1
Acetylcholinesterase [14]
  IC50: 0.69 µM
[15]
  Activity: Active
[16]
  inhibition: Active
PC-12 [17]
  Activity: >50 µM
[18]
  Activity: 95.1%
[19]
  Activity: inactive
